Data published in ChEMBL document CHEMBL1152956, “Synthesis and cytotoxic activity of 5,6-heteroaromatically annulated pyridine-2,4-diamines” (Bioorg Med Chem, 2009).

Tests used:
DAN-G [1] = test: Cytotoxicity against human DAN-G cells after 96 hrs by crystal violet staining; type: functional, cell-based
Procedure, shortened: (§1)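 Compounds were held as 20 mM DMSO stocks at -20 °C and serially diluted in DMSO to working solutions of 20, 10, 5.0, 2.50, 1.25 and […]. Five of these were diluted 1000-fold into medium, with DMSO-only controls. Dividing cells had 96 h continuous exposure, then glutaraldehyde fixation and crystal violet staining. Dye was redissolved in 70% ethanol and read at OD 570 nm. IC50 came from linear regression of log dose–response curves.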

A-427 [2] = test: Cytotoxicity against human A427 cells after 96 hrs by crystal violet staining; type: functional, cell-based; conditions: A-427, 96 h; procedure, shortened: as §1
MCF7 [3] = test: Cytotoxicity against human MCF7 cells after 96 hrs by crystal violet staining; type: functional, cell-based; conditions: MCF7, 96 h; procedure, shortened: as §1
[4] = Cytotoxicity against human LCLC-103H cells after 96 hrs by crystal violet staining; type: functional, cell-based; procedure, shortened: as §1
RT-4 [5] = test: Cytotoxicity against human RT4 cells after 96 hrs by crystal violet staining; type: functional, cell-based; conditions: RT-4, 96 h; procedure, shortened: as §1
5637 [6] = test: Cytotoxicity against human 5637 cells after 96 hrs by crystal violet staining; type: functional, cell-based; conditions: Homo sapiens, 5637, 96 h; procedure, shortened: as §1
5637 [7] = test: Growth inhibition of human 5637 cells at 20 uM after 96 hrs by crystal violet staining; type: functional; conditions: Homo sapiens, 5637, 96 h; read-out: GI
Procedure, shortened: (§2)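 This was a single-concentration screen. Actively dividing cells had 96 h continuous exposure to compound diluted 1000-fold from a DMSO solution into medium. Cells were fixed with glutaraldehyde and stained with crystal violet. Bound dye was redissolved in 70% ethanol and read at OD 570 nm. Growth inhibition was expressed against untreated controls.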

MCF7 [8] = test: Growth inhibition of human MCF7 cells at 20 uM after 96 hrs by crystal violet staining; type: functional; conditions: MCF7, 96 h, read-out: GI; procedure, shortened: as §2
[9] = Growth inhibition of human LCLC-103H cells at 20 uM after 96 hrs by crystal violet staining; type: functional; conditions: read-out: GI; procedure, shortened: as §2
A-427 [10] = test: Growth inhibition of human A427 cells at 20 uM after 96 hrs by crystal violet staining; type: functional; conditions: A-427, 96 h, read-out: GI; procedure, shortened: as §2
RT-4 [11] = test: Growth inhibition of human RT4 cells at 20 uM after 96 hrs by crystal violet staining; type: functional; conditions: RT-4, 96 h, read-out: GI; procedure, shortened: as §2
DAN-G [12] = test: Growth inhibition of human DAN-G cells at 20 uM after 96 hrs by crystal violet staining; type: functional; conditions: read-out: GI; procedure, shortened: as §2

SMILES	IC50 (DAN-G [1]) [µM]	IC50 (A-427 [2]) [µM]	IC50 (MCF7 [3]) [µM]	IC50 [4] [µM]	IC50 (RT-4 [5]) [µM]	IC50 5637 [6] [µM]	inhibition of growth at 20 µM 5637 [7] [%]	inhibition of growth at 20 µM (MCF7 [8]) [%]	inhibition of growth at 20 µM [9] [%]	inhibition of growth at 20 µM (A-427 [10]) [%]	inhibition of growth at 20 µM (RT-4 [11]) [%]	inhibition of growth at 20 µM (DAN-G [12]) [%]
CN(C)c1cc(N)c2c(n1)[nH]c1c3ccccc3ccc12	9.84	6.58	7.52	9.67	6.56	7.9						
CN(C)c1cc(N)c2c(n1)[nH]c1ccccc12	> 20	> 20	> 20	> 20	> 20	> 20	< 50	< 50	< 50	< 50	< 50	< 50
Nc1cc(N2CCCC2)nc2nc(-c3ccccc3)c(-c3ccccc3)cc12	6.34	4.33	4.08	12.5	12	2.75						
Nc1cc(N2CCCC2)nc2oc(-c3ccccc3)c(-c3ccccc3)c12	> 20	13.8	14.7	> 20	17.7	18.4			< 50			< 50
CN(C)c1cc(N)c2c3ccc4ccccc4c3n(C)c2n1	> 20	14.3	21.3	> 20	12.9	> 20	< 50		< 50			< 50
CN(C)c1cc(N)c2c(-c3ccccc3)c(-c3ccccc3)n(Cc3ccccc3)c2n1	> 20		> 20	> 20	> 20	> 20	< 50	< 50	< 50		< 50	< 50
COc1ccc(Cn2c3ccccc3c3c(N)cc(N(C)C)nc32)cc1	> 20	> 20	> 20	> 20		> 20	< 50	< 50	< 50	< 50		< 50
CN(C)c1cc(N)c2c3c(n(Cc4ccccc4)c2n1)CCCC3	> 20			> 20					< 50			< 50
CCOC(OCC)n1c2ccccc2c2c(N)cc(N(C)C)nc21	> 20	> 20	> 20	> 20	> 20	> 20	< 50	< 50	< 50	< 50	< 50	< 50
CN(C)c1cc(N)c2ccc3ccccc3c2n1	10.2	8.22	6.2	8.93	7.82	10						
CN(C)c1cc(N)c2c(-c3ccccc3)c(-c3ccccc3)oc2n1	> 20	14.6	18.8	> 20	> 20	14.9			< 50		< 50	< 50
CN(C)c1cc(N)c2cc(-c3ccccc3)c(-c3ccccc3)nc2n1	11.6	7.93	7.79	13.7	14.4	8.03						
Cc1c2ccncc2c(C)c2c1[nH]c1ccccc12 [ELLIPTECINE]		0.89	0.43	0.8	1.21	0.89						
